Test results published in publication PMC10234622 (Matrix biology : journal of the International Society for …, 2022).

Tests used:
[1] = system: Aspn in differentiated H9c2 cardiomyocytes; experiment: Aspn expression and release in H9c2 cardiomyocytes; format: cell-based; conditions: TGFβ1 stimulation of cardiomyocytes
[2] = system: Aspn in 3T3 embryonic fibroblasts; experiment: Aspn expression and release in 3T3 embryonic fibroblasts, western blot; format: cell-based; conditions: TGFβ1 5 ng/ml, 24 h; n = 4
How it was run: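 3T3 fibroblasts were grown in DMEM (10 mM glucose, 10% FBS, pH 7.4) and given vehicle or TGFβ1 5 ng/ml for 24 h. Intracellular Aspn came from cell lysates and extracellular Aspn from the collected media. Equal protein (Bradford) was run on 4–12% Bis-Tris gels and transferred to nitrocellulose. Blots were blocked in 5% milk 45 min, probed with anti-ASPN 1:1000 overnight at 4 °C, then peroxidase secondary 2 h RT; n = 4.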

[3] = target: FITC-labeled ASPN peptide (FITC-ε-Ahx-Asporin) (mouse); experiment: MST
[4] = system: differentiated H9c2 cardiomyocytes; experiment: LDH release after hypoxia/reoxygenation; format: cell-based; conditions: rASPN 1 nM for 24 hrs prior to hypoxia (2 hrs) and reoxygenation (2 hrs); n = 4
H9c2 cardiomyocytes = experiment: Seahorse respirometry on differentiated H9c2 cardiomyocytes; format: cell-based; conditions: rASPN 1 nM for 24 hrs, vs vehicle, n = 3
How it was run: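 H9c2 cells were seeded at 15,000/well and differentiated for 5 days, then given vehicle or rASPN 1 nM for 24 h. Medium was switched to XF base with glucose, pyruvate and glutamine, and cells equilibrated 45 min at 37 °C without CO₂. OCR was recorded at several time points, basally and after sequential oligomycin, FCCP and antimycin A/rotenone. Parameters were calculated from traces; mean with SD, n = 3, unpaired t-test.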

[5] = system: differentiated H9c2 cardiomyocytes; experiment: TUNEL staining after hypoxia/reoxygenation; format: cell-based; conditions: rASPN treatment; hypoxia-reoxygenation
How it was run: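 H9c2 cells were differentiated for 5 days (1% FBS, 1 nM retinoic acid) and given vehicle or rASPN 1 nM for 24 h. Hypoxia 2 h and reoxygenation 2 h followed. Cells were fixed in 2% PFA 15 min RT, permeabilized with 0.1% Triton X-100, TUNEL-labelled with fluorescein and counterstained with DAPI. TUNEL-positive nuclei were counted over many fields of 10–15 cells and expressed as a ratio to DAPI-stained cells; mean with SD.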

[6] = system: differentiated H9c2 cardiomyocytes; experiment: MitoSOX staining, ROS after hypoxia-reoxygenation; format: cell-based; conditions: rASPN
How it was run: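 H9c2 cells were differentiated for 5 days in DMEM with 1% FBS and 1 nM retinoic acid. They were given vehicle or rASPN, then simulated hypoxia-reoxygenation; control cells stayed under normal culture. Cells were stained with MitoSOX red and imaged by fluorescence microscopy. Intensity was expressed relative to control; mean with SD, one-way ANOVA with Tukey's test.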

## TGFβ1: Transforming growth factor β1
[1]
  Aspn induction or release in extracellular media: no significant induction or any release in extracellular media
[2]
  expression of Aspn (intracellular): increased expression
  release of Aspn into extracellular media: increased release of Aspn

## recombinant mouse TGFβ-1 protein (from UniProt P04202 279-390) (ligand)
[3]
  Kd: 15 nM

B1: rASPN: Recombinant asporin protein (protein, UniProt Q9BXN1 33-380, looked up)
Asporin: DMEDTDDDDDDDDDDDDDDEDNSLFPTREPRSHFFPFDLFPMCPFGCQCYSRVVHCSDLGLTSVPTNIPFDTRMLDLQNNKIKEIKENDFKGLTSLYGLILNNNKLTKIHPKAFLTTKKLRRLYLSHNQLSEIPLNLPKSLAELRIHENKVKKIQKDTFKGMNALHVLEMSANPLDNNGIEPGAFEGVTVFHIRIAEAKLTSVPKGLPPTLLELHLDYNKISTVELEDFKRYKELQRLGLGNNKITDIENGSLANIPRVREIHLENNKLKKIPSGLPELKYLQIIFLHSNSIARVGVNDFCPTVPKMKKSLYSAISLFNNPVKYWEMQPATFRCVLSRMSVQLGNFGM
[4]
  cell death (LDH release): reduced cell death
H9c2 cardiomyocytes; FCCP as uncoupler
  maximal respiration: significant increase
  spare respiratory capacity: significant increase
H9c2 cardiomyocytes
  ATP production: increased basal OCR and ATP production
  basal OCR: increased basal OCR
  non-mitochondrial OCR: reducing
[5]
  percent TUNEL positive cells: reduced percent TUNEL positive cells
[6]
  ROS production (MitoSOX): significantly reduced
